The subject of one experiment is MDA-MB-231. Kind of experiment: Cytotoxicity against human MDA-MB-231 cells at 100 ug/ml. The class given is functional, cell-based.
The subject of the next experiment is A549. Nature of the experiment: Cytotoxicity against human A549 cells at 100 ug/ml. The class given is functional, cell-based.
The next experiment concerns Trichophyton rubrum. Nature of the experiment: Antifungal activity against Trichophyton rubrum IFO 9185 after 48 to 72 hrs. The class given is functional. The gist of the method:
(§1)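 Candida albicans grown in YPD (1% yeast extract, 2% peptone, 2% dextrose) 48 h at 28 °C, harvested, washed twice with water; moulds grown on potato dextrose agar 2 weeks at 28 °C, spores washed and resuspended in PDB. Broth microdilution in PDB (10⁴ cells/mL) with compound added in 5% DMSO (0.5% DMSO solvent control); 28 °C, 48–72 h; MIC = lowest concentration inhibiting growth.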

For another experiment, the system named is Escherichia coli. Kind of experiment: Antibacterial activity against Escherichia coli ATCC 35270. The class given is functional, organism-based.
The next experiment deals with Bacillus subtilis. Nature of the experiment: Antibacterial activity against Bacillus subtilis ATCC 6633. The class given is functional, organism-based.
Experiment [1] can be described thus: Inhibition of candida albicans ICL assessed as formation of glyoxylate phenylhydrazone after 30 mins by Dixon and Kornberg's method.
In another experiment the test system is Micrococcus luteus. Kind of experiment: Antibacterial activity against Micrococcus luteus IFO 12708. The class given is functional, organism-based.
The test system of another experiment is SK-HEP1. Kind of experiment: Cytotoxicity against human SKHEP1 cells at 100 ug/ml. The class given is functional, cell-based.
Another experiment concerns Proteus vulgaris. Nature of the experiment: Antibacterial activity against Proteus vulgaris ATCC 3851. The class given is functional, organism-based.
For a further experiment, the system named is Aspergillus fumigatus. Nature of the experiment: Antifungal activity against Aspergillus fumigatus HIC 6094 after 48 to 72 hrs. The class given is functional. The method in brief: as §1
The subject of experiment [2] is Trichophyton mentagrophytes. Kind of experiment: Antifungal activity against Trichophyton mentagrophytes IFO4 0996 after 48 to 72 hrs. The class given is functional. The method in brief: as §1
Experiment [3] deals with Candida albicans. Kind of experiment: Antifungal activity against Candida albicans ATCC 10231 after 48 to 72 hrs. The class given is functional. The method in brief: as §1
The next experiment concerns Salmonella typhimurium. Kind of experiment: Antibacterial activity against Salmonella typhimurium ATCC 14028. The class given is functional, organism-based. To be noted: Salmonella enterica subsp. enterica serovar Typhimurium.
For a further experiment, the system named is Staphylococcus aureus. Kind of experiment: Antibacterial activity against Staphylococcus aureus ATCC 6538p. The class given is functional, organism-based.
The subject of the next experiment is HCT-116. Kind of experiment: Cytotoxicity against human HCT116 cells at 100 ug/ml. The class given is functional, cell-based.
The subject of experiment [4] is Candida albicans. Kind of experiment: Inhibition of candida albicans ICL assessed as formation of glyoxylate phenylhydrazone at 100 ug/ml after 30 mins by Dixon and Kornberg's method.

≈ marks a conversion by molar mass, not a printed value. Calls of active or inactive are those of the source. No cut-off for these calls is given here.

The term MIC denotes the lowest concentration that inhibits growth of the organism. By IC50 is commonly meant the concentration at which inhibition is half-maximal. As to `CC(C)[C@@H]1OC(=O)/C=C/C=C/C=C/C=C/C=C/C=C/C[C@@H](O)C[C@H](O)C[C@H](O)C[C@H](O)C[C@@H](O)C[C@H](O)C[C@@H](O)C[C@@H](O)C[C@@H](O)CC[C@@H]1C` [BAHAMAOLIDE A], the outcome in the experiment on MDA-MB-231, in the experiment with A549, in the experiment with Escherichia coli, in the experiment with Bacillus subtilis, in the experiment with Micrococcus luteus and in the experiment on SK-HEP1 was inactive. The outcome in the experiment on Proteus vulgaris, in the experiment with Salmonella typhimurium, with Staphylococcus aureus and with HCT-116 was inactive. The MIC (against Trichophyton rubrum; with Aspergillus fumigatus; in [2]; in the experiment on Candida albicans [3]) was 12.5 µg/mL (≈ 17.6 µM) each time. Also, the IC50 in experiment [1] was determined as 10.8 µM.
Turning to `CC(C)[C@@H]1OC(=O)/C=C/C=C/C=C/C=C/C=C/C=C\C[C@@H](O)C[C@H](O)C[C@H](O)C[C@H](O)C[C@@H](O)C[C@H](O)C[C@@H](O)C[C@@H](O)C[C@@H](O)CC[C@@H]1C` [BAHAMAOLIDE B], the outcome with MDA-MB-231, in the experiment with A549, in the experiment with Trichophyton rubrum, in the experiment on Escherichia coli, in the experiment with Bacillus subtilis and in the experiment on Micrococcus luteus was inactive. Also, the result (in the experiment on SK-HEP1; in the experiment with Proteus vulgaris; in the experiment on Aspergillus fumigatus; in experiment [2]; in the experiment on Candida albicans [3]; with Salmonella typhimurium) was inactive. Also, the result in the experiment with Staphylococcus aureus and in the experiment with HCT-116 was inactive. Also, in [1], the IC50 was 127 µM.
Turning to `C[C@@H]1[C@H](O)[C@@H](C)/C=C/C=C/C=C/C=C/C=C/C=C/C=C/[C@H](O[C@@H]2O[C@H](C)[C@@H](O)[C@H](N)[C@@H]2O)C[C@@H]2O[C@](O)(C[C@@H](O)C[C@@H](O)[C@H](O)CC[C@@H](O)C[C@@H](O)CC(=O)O[C@H]1C)C[C@H](O)[C@H]2C(=O)O`, the inhibition result in the experiment with Candida albicans [4] is “inactive”.

The values are drawn from ChEMBL document CHEMBL2046350, “Bahamaolides A and B, antifungal polyene polyol macrolides from the marine actinomycete Streptomyces sp” (J Nat Prod, 2012).
